Measured values taken from ChEMBL document CHEMBL1123764, “Long-acting angiotensin II inhibitors containing hexafluorovaline in position 8” (J Med Chem, 1987).

Experiments:
[1] = organism: Rattus norvegicus; assay: Dose required to produce(to produce 25% maximal response) In vitro agonistic activity against angiotensin II in rat stomach; type: functional
In short: (§1)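 Isolated rabbit aorta or rat stomach strips were used. Agonist activity (%) is the AII dose producing 25% of maximal response divided by the analogue dose producing the same response. Each value comes from 3 experiments.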

[2] = organism: Oryctolagus cuniculus; assay: In vitro antagonistic activity against angiotensin II was determined to produce 25% maximal response in rabbit aorta at a dose of 10 ng/mL
[3] = organism: Rattus norvegicus; assay: In vitro agonistic activity against angiotensin II was determined to produce 25% maximal response in rat stomach at a dose of 10 ng/mL; type: functional
[4] = organism: Oryctolagus cuniculus; assay: Dose required to produce(to produce 25% maximal response) In vitro agonistic activity against angiotensin II in rabbit aorta; type: functional; in short: as §1
[5] = organism: Oryctolagus cuniculus; assay: In vitro antagonistic activity against angiotensin II was determined to produce 25% maximal response in rabbit aorta at a dose of 50 ng/mL
[6] = organism: Rattus norvegicus; assay: In vitro agonistic activity against angiotensin II was determined to produce 25% maximal response in rat stomach at a dose of 50 ng/mL; type: functional
[7] = organism: Rattus norvegicus; assay: Time course for AII (6 ng) induced pressor response in rats to return to 50% of pretreatment level after a bolus injection of 10 microg; type: functional, organism-based
In short: (§2)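 Female Wistar rats were anesthetized with pentobarbital sodium (30 mg/kg), vagotomized, cannulated in the carotid artery and femoral vein, and given pentolinium tartrate (5 mg/200 g). After a bolus injection of inhibitor, 6 ng AII was injected at 15-min intervals while blood pressure was recorded by transducer. The read-out is the time for the pressor response to recover to 50% of pretreatment.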

[8] = organism: Rattus norvegicus; assay: Time course for AII (6 ng) induced pressor response in rats to return to 50% of pretreatment level after a bolus injection of 5 microg; type: functional, organism-based; in short: as §2
[9] = organism: Rattus norvegicus; assay: Time course for AII (6 ng) induced pressor response in rats to return to 50% of pretreatment level after a bolus injection of 3 microg; type: functional, organism-based; in short: as §2
[10] = organism: Rattus norvegicus; assay: Time course for AII (6 ng) induced pressor response in rats to return to 50% of pretreatment level after a bolus injection of 1 microg; type: functional, organism-based; in short: as §2
[11] = organism: Oryctolagus cuniculus; assay: Dose required to produce(25% maximal response) In vitro agonistic activity against angiotensin II in rabbit aorta; type: functional; in short: as §1
[12] = organism: Rattus norvegicus; assay: Dose required to produce( 25% maximal response) In vitro agonistic activity against angiotensin II in rat stomach; type: functional; in short: as §1
[13] = organism: Oryctolagus cuniculus; assay: Antagonistic potency determined in rabbit aorta at 1 ng/mL expressed as dose ratio of AII to produce 25% of control maximal response; type: functional
[14] = organism: Oryctolagus cuniculus; assay: Antagonistic potency determined in rabbit aorta at 10 ng/mL expressed as dose ratio of AII to produce 25% of control maximal response; type: functional
[15] = organism: Rattus norvegicus; assay: Antagonistic potency determined in rat stomach at 10 ng/mL expressed as dose ratio of AII to produce 25% of control maximal response; type: functional
[16] = organism: Rattus norvegicus; assay: Antagonistic potency determined in rat stomach at 1 ng/mL expressed as dose ratio of AII to produce 25% of control maximal response; type: functional
[17] = organism: Rattus norvegicus; assay: Time course for AII (6 ng) induced pressor response in rats to return to 50% of pretreatment level after a bolus injection of 30 microg; type: functional, organism-based; in short: as §2
[18] = organism: Rattus norvegicus; assay: Time course for AII (6 ng) induced pressor response in rats to return to 50% of pretreatment level after a bolus injection of 100 microg; type: functional, organism-based; in short: as §2
[19] = organism: Rattus norvegicus; assay: Antagonism determined in rat stomach against AII; type: functional; settings: read-out: pA2 (converted)
[20] = organism: Oryctolagus cuniculus; assay: Antagonism determined in rabbit aorta against AII; type: functional; settings: read-out: pA2 (converted)
[21] = organism: Rattus norvegicus; assay: Time course for AII (6 ng) induced pressor response in rats to return to 50% of pretreatment level after a bolus injection of 50 microg; type: functional, organism-based; in short: as §2

Compound: CNCC(=O)N[C@@H](CCCN=C(N)N)C(=O)N[C@H](C(=O)N[C@@H](Cc1ccc(O)cc1)C(=O)N[C@H](C(=O)N[C@@H](Cc1c[nH]cn1)C(=O)N1CCC[C@H]1C(=O)N[C@@H](C(=O)O)C(C(F)(F)F)C(F)(F)F)C(C)C)C(C)C [listing 1 of 3 here]
- Activity [1]: 0.03%
- Dose ratio [2]: 2.1
- Potency [3]: 2
- Activity [4]: 0%
- Dose ratio [5]: 42
- Potency [6]: 4.1

Compound: CNCC(=O)N[C@@H](CCCN=C(N)N)C(=O)N[C@H](C(=O)N[C@@H](Cc1ccc(O)cc1)C(=O)N[C@H](C(=O)N[C@@H](Cc1c[nH]cn1)C(=O)N1CCC[C@H]1C(=O)N[C@H](C(=O)O)C(C(F)(F)F)C(F)(F)F)C(C)C)C(C)C [listing 1 of 3 here]
- Recovery time [7]: 73.6 min
- Recovery time [8]: 40.6 min
- Recovery time [9]: 19 min
- Recovery time [10]: 5.8 min

Compound: H-DRVYVHPF-OH [[Val5] - ANGIOTENSIN II]
- Activity [1]: 100%
- Activity [4]: 100%

Compound: CNCC(=O)N[C@@H](CCCN=C(N)N)C(=O)N[C@H](C(=O)N[C@@H](Cc1ccc(O)cc1)C(=O)N[C@H](C(=O)N[C@@H](Cc1c[nH]cn1)C(=O)N1CCC[C@H]1C(=O)N[C@H](C(=O)O)C(C(F)(F)F)C(F)(F)F)C(C)C)C(C)C [listing 2 of 3 here]
- Activity [11]: 1.1%
- Activity [12]: 0.8%
- Potency [13]: 6.1
- Potency [14]: 294
- Potency [15]: 51.7
- Potency [16]: 2.2

Compound: CNCC(=O)N[C@@H](CCCNC(=N)N)C(=O)N[C@H](C(=O)N[C@@H](Cc1ccc(O)cc1)C(=O)N[C@H](C(=O)N[C@@H](Cc1cnc[nH]1)C(=O)N1CCC[C@H]1C(=O)N[C@@H](C)C(=O)O)C(C)C)C(C)C
- Recovery time [17]: 13.7 min
- Recovery time [7]: 11 min
- Recovery time [18]: 18 min

Compound: CNCC(=O)N[C@@H](CCCN=C(N)N)C(=O)N[C@H](C(=O)N[C@@H](Cc1ccc(O)cc1)C(=O)N[C@H](C(=O)N[C@@H](Cc1c[nH]cn1)C(=O)N1CCC[C@H]1C(=O)N[C@H](C(=O)O)C(C(F)(F)F)C(F)(F)F)C(C)C)C(C)C [listing 3 of 3 here]
- Kb [19]: 0.851 nM
- Kb [20]: 0.832 nM

Compound: CNCC(=O)N[C@@H](CCCN=C(N)N)C(=O)N[C@H](C(=O)N[C@@H](Cc1ccc(O)cc1)C(=O)N[C@H](C(=O)N[C@@H](Cc1c[nH]cn1)C(=O)N1CCC[C@H]1C(=O)N[C@H](CC(C)C)C(=O)O)C(C)C)C(C)C
- Recovery time [17]: 34.5 min
- Recovery time [7]: 23.6 min
- Recovery time [9]: 13.5 min
- Recovery time [21]: 37.6 min

Compound: CNCC(=O)N[C@@H](CCCN=C(N)N)C(=O)N[C@H](C(=O)N[C@@H](Cc1ccc(O)cc1)C(=O)N[C@H](C(=O)N[C@@H](Cc1c[nH]cn1)C(=O)N1CCC[C@H]1C(=O)N[C@@H](C(=O)O)C(C(F)(F)F)C(F)(F)F)C(C)C)C(C)C [listing 2 of 3 here]
- Recovery time [7]: 60.1 min
- Recovery time [9]: 32.3 min
- Recovery time [10]: 12.5 min

Compound: CNCC(=O)N[C@@H](CCCN=C(N)N)C(=O)N[C@H](C(=O)N[C@@H](Cc1ccc(O)cc1)C(=O)N[C@H](C(=O)N[C@@H](Cc1c[nH]cn1)C(=O)N1CCC[C@H]1C(=O)N[C@@H](CC(C)C)C(=O)O)C(C)C)C(C)C
- Kb [19]: 2.51 nM
- Kb [20]: 1.95 nM

Compound: CNCC(=O)N[C@@H](CCCN=C(N)N)C(=O)N[C@H](C(=O)N[C@@H](Cc1ccc(O)cc1)C(=O)N[C@H](C(=O)N[C@@H](Cc1c[nH]cn1)C(=O)N1CCC[C@H]1C(=O)N[C@@H](C(=O)O)C(C(F)(F)F)C(F)(F)F)C(C)C)C(C)C [listing 3 of 3 here]
- Kb [19]: 7.94 nM
- Kb [20]: 7.94 nM
